# Experiment: Toxicity liver stage against HepG2, at 10uM
# Type: cell-based
# Design: test concentration 10 uM, cell line HepG2-A16-CD81EGFP
# Conditions: human, HepG2-A16-CD81EGFP cells; read-out: INHIBITION
# In short: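 Uninfected HepG2-A16-CD81EGFP cells, 3 × 10^3 per well, 1536-well, plated on prespotted compound at 10 μM final, parasite-free screening media added to match infected plates; puromycin 10 μM positive, DMSO 0.5% negative; run in parallel with 48 h PbLuc assay at 37 °C, 5% CO2; viability by CellTiter-Glo luminescence, normalized to controls.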
row,Structure (SMILES),cytotoxicity at 10 µM [%]
1,O=C(c1ccco1)N1CCCC(c2cc(C(F)(F)F)n3ncnc3n2)C1 (stereo not given),-3.55
2,Cc1cc(C)c2cc(CNCc3ccco3)c3nn(C)c(=O)n3c2c1,-13.6
3,Cc1cncc(C2CCCN(Cc3ccncc3)C2)n1 (stereo not given),-9.8
4,N#Cc1ccccc1CN1CCc2sccc2C1,-0.572
5,Cc1cc(C2NC(=O)CN2Cc2ccc(Br)cc2)cc(C)c1O (stereo not given),4.12
6,Cc1ccc(-c2cc(CNCCn3cc(C)cn3)on2)cc1,-7.22
7,CCCn1cc(NC(=O)c2ccc(S(=O)(=O)CC)cc2)ccc1=O,2.99
8,CCn1ccnc1CNCC(c1ccc(C)s1)N1CCOCC1 (stereo not given),6.41
9,COc1cccc(CN(C)C(=O)CN2CCN(c3nccs3)CC2)c1,-3.98
10,CNC(=O)CCNC(=O)Nc1cccc(Cl)c1SC(F)F,1.29
11,c1cnnc(N2CCCC(NCc3nc(-c4cccs4)no3)C2)c1 (stereo not given),15.8
12,CC1CCCCN1C(=O)c1n[nH]c(=O)c2ccccc12 (stereo not given),-0.402
13,CC(CNS(C)(=O)=O)c1ccc(F)c(F)c1 (stereo not given),-4.71
14,CN(C)c1ccc(CCCNC(=O)NCC(O)c2cccs2)cc1 (stereo not given),-2.59
15,COC(=O)CCN(C)Cc1cc(Br)cs1,0.311
16,CC(C)n1c2ccccc2c2c1cc(C(=O)NC1CC1)n2C(=O)N(C)C,-109
17,Cn1cc(C[C@H]2[C@H](O)CCN2C(=O)c2ccsc2)cn1,-72.6
18,CC(CCCC(C)(C)O)Nc1ccc(-c2nccn2C)nn1 (stereo not given),3.96
19,c1cnn(Cc2ccc(CN3CCC4(CCNCC4)C3)cc2)c1,-15.6
20,CCCn1cc(C(=O)NCC(=O)NC2CC2)c(C)n1,-3.91
21,CCC(CC)CN1CCC(n2cc(C3CCCC3)nn2)CC1,3.92
22,COCCNc1cc(-c2ccccc2C(N)=O)c2cc[nH]c2n1,-2.32
23,Cc1cc(C)n(CC(C)NCc2cnc3c(C)cccn23)n1 (stereo not given),1.44

row,Structure (SMILES),cytotoxicity at 10 µM [%]
1,COC(=O)[C@H]1C[C@@H](O)CCN1S(=O)(=O)c1cc(C)c(Cl)cc1C,-0.566
2,Cc1nc(C)c(C)c(NCCSc2ccccn2)n1,-4.23
3,CN(C)C(=O)c1cc(-c2cnc(N)nc2)nc2cc(F)ccc12,2.54
4,COc1coc(CN2CCCC(CCc3ccccc3F)C2)cc1=O (stereo not given),-1.62
5,Cc1cc(C)n(NC(=O)c2ccc(Cl)cc2Cl)c(=O)c1,-7.05
6,CC(C)c1ccc(CN2CCN(C(=O)c3cc(C4CC4)[nH]n3)CC2)cc1,39.7
7,O=C(NCCCNc1ccc(C(F)(F)F)cn1)c1ccc2c(c1)OCO2,-8.51
8,O=C(CS(=O)(=O)Cc1cc(Cl)c2c(c1)OCCCO2)NCC1CC1,1.07
9,CCCC(C#N)NC(=O)c1cc(Br)c2c(c1)OCCO2 (stereo not given),-9.2
10,CCc1nc2n(n1)CC(NCc1nnc(C(C)C)o1)CC2 (stereo not given),-15.7
11,CC(=O)NCCNC(=O)CN1CCCC1c1c(C)nn(C)c1C (stereo not given),-25.1
12,O=C(COC[C@]12COC[C@H]1CN(C1CCC1)C2)N1CCCC1,-102
13,CC(C)c1ccc(CN2CCC3(CCCN(c4nncs4)C3)C2)cc1 (stereo not given),-1.15
14,CCOC(=O)[C@]12CCCN(Cc3cccs3)C[C@H]1CN(CC(C)C)C2,10.8
15,COc1ccccc1C(=O)N1Cc2cc(C)ccc2OCC1CN(C)C (stereo not given),5.2
16,c1cnc(N2CCCC(NCc3ccc(-n4ccnc4)cc3)C2)nc1 (stereo not given),-7.55
17,c1cnc(NCc2cncc3c2CCN(Cc2ccsc2)C3)nc1,-74.4
18,COc1ccccc1CN1C[C@@H]2COC[C@]2(COCc2ccncc2)C1,-70.9
19,CN(C)C(=O)CN1C[C@H]2CCN(Cc3ccccc3)CC[C@H]2S1(=O)=O,9.82
20,Cc1nc(CN2CCc3ncnc(-c4ccsc4)c3CC2)cs1,-79.8
21,CC(Cc1ccccc1F)NC(=O)CCC1=NC(=C2N=CN=N2)NO1 (stereo not given),7.69
22,CCNc1ncc(CN2C[C@@H]3CC[C@H]2CN(C(=O)C2CCC2)C3)cn1,6.29
